Data taken from ChEMBL document CHEMBL2010803, “Novel NSAID 1-acyl-4-cycloalkyl/arylsemicarbazides and 1-acyl-5-benzyloxy/hydroxy carbamoylcarbazides as potential anticancer agents and antioxidants” (Eur J Med Chem, 2012).
Activity calls are given as the source filed them. The rule behind the calls is not given here.

How the values were obtained:
[1] = system: Human alphaherpesvirus 1; test: Antiviral activity against HSV1 KOS infected in human lung fibroblast assessed as inhibition of virus-induced cytopathic effect at 0.32 to 100 uM; assay type: functional, organism-based
Method in brief: (§1)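 Confluent cell cultures were infected with 100 CCID50 of virus in the presence of test compound at 100, 40, 8, 1.6 and 0.32 μM. Cytopathic effect was scored once it was complete in untreated infected controls.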

[2] = system: HeLa; test: Cytostatic activity against human HeLa cells after 3 days by coulter counter analysis; assay type: functional, cell-based; details: 72 h
Method in brief: (§2)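 300,000–500,000 cells/ml mixed 1:1 with compound dilutions and incubated at 37 °C for 2 days (L1210) or 3 days (CEM, HeLa). Cell number counted with a Coulter counter; HeLa trypsinized before counting.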

[3] = system: L1210; test: Cytostatic activity against mouse L1210 cells after 2 days by coulter counter analysis; assay type: functional, cell-based; details: L1210, 48 h; method in brief: as §2
[4] = system: Radical scavenging activity; test: Antioxidant activity assessed as DPPH free radical scavenging activity at 100 uM after 20 mins by spectrophotometric analysis; assay type: functional
Method in brief: (§3)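 0.05 mM DPPH in absolute ethanol mixed with an equal volume of compound in DMSO (final 100 μM). Shaken and left 20 or 60 min, then absorbance read at 517 nm and percent activity calculated. Three replicates, averaged.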

[5] = system: Feline coronavirus; test: Antiviral activity against Feline coronavirus infected in feline CRFK cells assessed as inhibition of virus-induced cytopathic effect at 0.32 to 100 uM; assay type: functional, organism-based; method in brief: as §1
[6] = system: Influenza A virus; test: Antiviral activity against Influenza A virus H3N2 infected in MDCK cells assessed as inhibition of virus-induced cytopathic effect at 0.32 to 100 uM; assay type: functional, organism-based
Method in brief: (§4)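 Confluent MDCK monolayers were infected in the presence of the compound at 100, 40, 8, 1.6 and 0.32 μM. Viral cytopathicity was scored once it was complete in untreated infected control cultures.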

[7] = system: Human respirovirus 3; test: Antiviral activity against Parainfluenza virus 3 infected in african green monkey Vero cells assessed as inhibition of virus-induced cytopathic effect at 0.32 to 100 uM; assay type: functional, organism-based; method in brief: as §1
[8] = Antioxidant activity assessed as inhibition of AAPH-induced linoleic acid lipid peroxidation by measuring conjugated diene hydroperoxide level; assay type: functional; design: concentration or dose not given beside the values
Method in brief: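 Linoleic acid sodium salt (10 μL of 16 mM) in 0.05 M phosphate buffer pH 7.4 at 37 °C. Oxidation started under air with 50 μL of 40 mM AAPH. Conjugated diene hydroperoxide formation followed as absorbance rise at 234 nm; control contains the same DMSO level. At least triplicate.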

[9] = system: Influenza A virus; test: Antiviral activity against Influenza A virus H1N1 infected in MDCK cells assessed as inhibition of virus-induced cytopathic effect at 0.32 to 100 uM; assay type: functional, organism-based; method in brief: as §4
[10] = system: Influenza B virus; test: Antiviral activity against Influenza B virus infected in MDCK cells assessed as inhibition of virus-induced cytopathic effect at 0.32 to 100 uM; assay type: functional, organism-based; method in brief: as §4
[11] = system: Vesicular stomatitis virus; test: Antiviral activity against VSV infected in human lung fibroblast assessed as inhibition of virus-induced cytopathic effect at 0.32 to 100 uM; assay type: functional, organism-based
[12] = system: Respiratory syncytial virus; test: Antiviral activity against RSV infected in human cervix carcinoma cells assessed as inhibition of virus-induced cytopathic effect at 0.32 to 100 uM; assay type: functional, organism-based; method in brief: as §1
[13] = system: Coxsackievirus B4; test: Antiviral activity against Coxsackievirus B4 infected in human cervix carcinoma cells assessed as inhibition of virus-induced cytopathic effect at 0.32 to 100 uM; assay type: functional, organism-based; method in brief: as §1
[14] = system: HaCaT; test: Cytostatic activity against human HaCaT cells after 72 hrs by MTT assay; assay type: ADME, cell-based
Method in brief: (§5)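 Monolayers in DMEM with 10% FBS, 2 mM L-glutamine and penicillin/streptomycin, 37 °C, 5% CO2. Seeded at 1–3 × 10^4 cells/ml, then compound added in tenfold dilutions (10⁻⁸–10⁻⁴ M) for 72 h. MTT read at 570 nm; percent growth taken against time-zero and untreated controls. IC50 by linear regression; quadruplicate, at least two experiments.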

[15] = system: CCRF-CEM; test: Cytostatic activity against human CEM cells after 3 days by coulter counter analysis; assay type: functional, cell-based; details: 72 h; method in brief: as §2
[16] = system: MCF7; test: Cytostatic activity against human MCF7 cells after 72 hrs by MTT assay; assay type: functional, cell-based; details: MCF7, 72 h; method in brief: as §5
[17] = system: HCT-116; test: Cytostatic activity against human HCT116 cells after 72 hrs by MTT assay; assay type: functional, cell-based; details: HCT-116, 72 h; method in brief: as §5
[18] = system: Vaccinia virus; test: Antiviral activity against Vaccinia virus infected in human lung fibroblast assessed as inhibition of virus-induced cytopathic effect at 0.32 to 100 uM; assay type: functional, organism-based; details: Orthopoxvirus vaccinia
[19] = system: Punta Toro virus; test: Antiviral activity against Punta Toro virus infected in african green monkey Vero cells assessed as inhibition of virus-induced cytopathic effect at 0.32 to 100 uM; assay type: functional, organism-based; method in brief: as §1
[20] = system: Glycine max; test: Inhibition of soybean LOX assessed as conversion of sodium linoleate to 13- hydroperoxylinoleic acid at 100 uM
[21] = system: Vesicular stomatitis virus; test: Antiviral activity against Vesicular stomatitis virus infected in human cervix carcinoma cells assessed as inhibition of virus-induced cytopathic effect at 0.32 to 100 uM; assay type: functional, organism-based
Method in brief: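 Confluent human cervix carcinoma (HeLa) cultures received 100 CCID50 of VSV together with the compound at 100, 40, 8, 1.6 or 0.32 μM. Cytopathicity was read at the point of full CPE in infected, untreated control wells.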

[22] = system: Mammalian orthoreovirus 1; test: Antiviral activity against Reovirus-1 infected in african green monkey Vero cells assessed as inhibition of virus-induced cytopathic effect at 0.32 to 100 uM; assay type: functional, organism-based; method in brief: as §1
[23] = system: Human immunodeficiency virus 2; test: Antiviral activity against HIV2 ROD infected in human CEM cells assessed as inhibition of virus-induced CEM giant cell formation at 0.32 to 100 uM after 4 days; assay type: functional, organism-based; details: ISOLATE ROD, CCRF-CEM
Method in brief: (§6)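 CEM cells (~3 × 10^5 cells/cm³) exposed to 100 CCID50/ml of virus and seeded into wells holding compound dilutions. Incubated 4 days at 37 °C, then giant cell formation examined microscopically.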

[24] = system: Human alphaherpesvirus 2; test: Antiviral activity against HSV2 G infected in human lung fibroblast assessed as inhibition of virus-induced cytopathic effect at 0.32 to 100 uM; assay type: functional, organism-based; details: strain G; method in brief: as §1
[25] = system: Sindbis virus; test: Antiviral activity against Sindbis virus infected in african green monkey Vero cells assessed as inhibition of virus-induced cytopathic effect at 0.32 to 100 uM; assay type: functional, organism-based; method in brief: as §1
[26] = system: NCI-H460; test: Cytostatic activity against human NCI-H460 cells after 72 hrs by MTT assay; assay type: functional, cell-based; details: NCI-H460, 72 h; method in brief: as §5
[27] = system: Human immunodeficiency virus 1; test: Antiviral activity against HIV1 3B infected in human CEM cells assessed as inhibition of virus-induced CEM giant cell formation at 0.32 to 100 uM after 4 days; assay type: functional, organism-based; details: CCRF-CEM; method in brief: as §6
[28] = system: Coxsackievirus B4; test: Antiviral activity against Coxsackievirus B4 infected in african green monkey Vero cells assessed as inhibition of virus-induced cytopathic effect at 0.32 to 100 uM; assay type: functional, organism-based; method in brief: as §1
[29] = system: Radical scavenging activity; test: Antioxidant activity assessed as DPPH free radical scavenging activity at 100 uM after 60 mins by spectrophotometric analysis; assay type: functional; method in brief: as §3
[30] = system: Felid alphaherpesvirus 1; test: Antiviral activity against Feline herpesvirus infected in feline CRFK cells assessed as inhibition of virus-induced cytopathic effect at 0.32 to 100 uM; assay type: functional, organism-based; method in brief: as §1
[31] = dose or concentration not given here

SMILES	inhibition [1]	Activity [4]	inhibition [5]	inhibition [6]	inhibition [7]	inhibition [9]	inhibition [10]	inhibition [11]	inhibition [12]	inhibition [13]	IC50 [14] [µM]	IC50 [15] [µM]	IC50 [16] [µM]	IC50 [17] [µM]	inhibition [18]	inhibition [19]	inhibition [20]	inhibition [21]	inhibition [22]	inhibition [23]	further results
CC(C(=O)NNC(=O)NCCc1ccccc1)c1cccc(Oc2ccccc2)c1 (configuration not stated)	inactive	4%	inactive	inactive	inactive	inactive	inactive	inactive	inactive	inactive	15	71	19	18	inactive	inactive	20%	inactive	inactive	inactive	IC50 [2]: 64 µM; IC50 [3]: 53 µM; inhibition [8, 31]: 51%; inhibition [24]: inactive; inhibition [25]: inactive; IC50 [26]: 22 µM; inhibition [27]: inactive; inhibition [28]: inactive; Activity [29]: 7%; inhibition [30]: inactive
CC(C(=O)NNC(=O)NC1CCCC1)c1cccc(Cc2ccccc2)c1 (configuration not stated)	inactive	4%	inactive	inactive	inactive	inactive	inactive	inactive	inactive	inactive	50	66	19	33	inactive	inactive	inactive	inactive	inactive	inactive	IC50 [2]: 43 µM; inhibition [8]: inactive; inhibition [24]: inactive; inhibition [25]: inactive; IC50 [26]: 38 µM; inhibition [27]: inactive; inhibition [28]: inactive; Activity [29]: 12%; inhibition [30]: inactive
CC(C(=O)NNC(=O)NCC1CCCCC1)c1cccc(Oc2ccccc2)c1 (configuration not stated)	inactive	18%	inactive	inactive	inactive	inactive	inactive	inactive	inactive	inactive	20	24	13	15	inactive	inactive	12%	inactive	inactive	inactive	IC50 [3]: 22 µM; inhibition [8, 31]: 64%; inhibition [24]: inactive; inhibition [25]: inactive; IC50 [26]: 19 µM; inhibition [27]: inactive; inhibition [28]: inactive; Activity [29]: 21%; inhibition [30]: inactive
CC(C)Cc1ccc(C(C)C(=O)NNC(=O)NC(c2ccccc2)c2ccccc2)cc1 (configuration not stated)	inactive	inactive	inactive	inactive	inactive	inactive	inactive	inactive	inactive	inactive	13	23	6	13	inactive	inactive	46%	inactive	inactive	inactive	IC50 [3]: 20 µM; inhibition [8, 31]: 74%; inhibition [24]: inactive; inhibition [25]: inactive; IC50 [26]: 16 µM; inhibition [27]: inactive; inhibition [28]: inactive; Activity [29]: inactive; inhibition [30]: inactive
